Measurements: ChEMBL document CHEMBL3758153, “Identification of novel cyclic lipopeptides from a positional scanning combinatorial library with enhanced antibacterial and antibiofilm activities” (Eur J Med Chem, 2016)
The source made the active and inactive calls. No cut-off for these calls is given here. Where a SMILES comes first, the peptide text is derived from it. Bridges are numbered along the chain shown (N, C = ends). [ ]: non-standard residue; d: D form. The star is where a group is joined. Dodecanoyl(12-guanidino) = N=C(N)NCCCCCCCCCCCC(=O)*; d(aThr) = C[C@@H](O)[C@@H](N)C(=O)O

Columns and labels:
Staphylococcus aureus [1] = assay: Antibacterial activity against methicillin-resistant Staphylococcus aureus CBD-635 at 100 ug/mL; format: functional, organism-based
In short: (§1)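 CLSI microbroth dilution in undiluted Müller–Hinton broth; peptides dissolved in DMSO and diluted in medium to 1% DMSO (v/v) final. Each agent tested at a fixed concentration against the ESKAPE clinical isolate. Controls: medium alone, inoculum without drug, and inoculum with methicillin, vancomycin, nisin, colistin or bacitracin. Run in triplicate.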

Staphylococcus aureus [2] = assay: Antibacterial activity against methicillin-resistant Staphylococcus aureus CBD-635 at 50 ug/mL; format: functional, organism-based; in short: as §1
Staphylococcus aureus [3] = assay: Antibacterial activity against methicillin-resistant Staphylococcus aureus CBD-635 at 35 ug/mL; format: functional, organism-based; in short: as §1
Enterococcus faecium [4] = assay: Antibacterial activity against vancomycin-resistant Enterococcus faecium USF-1449 at 100 ug/mL; format: functional, organism-based; in short: as §1
Klebsiella pneumoniae [5] = assay: Antibacterial activity against carbapenem-resistant Klebsiella pneumoniae USF-1433 at 100 ug/mL; format: functional, organism-based; in short: as §1
Acinetobacter baumannii [6] = assay: Antibacterial activity against Acinetobacter baumannii USF-1403 at 100 ug/mL; format: functional, organism-based
In short: (§2)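 Broth microdilution per CLSI in undiluted Müller–Hinton broth. Compounds were dissolved in DMSO and diluted to a final 1% DMSO (v/v). Plates included medium-only and no-drug growth controls, plus methicillin, vancomycin, nisin, colistin and bacitracin. Triplicate runs.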

Enterococcus faecium [7] = assay: Antibacterial activity against vancomycin-resistant Enterococcus faecium USF-1449 at 50 ug/mL; format: functional, organism-based; in short: as §1
Klebsiella pneumoniae [8] = assay: Antibacterial activity against carbapenem-resistant Klebsiella pneumoniae USF-1433 at 50 ug/mL; format: functional, organism-based; in short: as §1
Acinetobacter baumannii [9] = assay: Antibacterial activity against Acinetobacter baumannii USF-1403 at 50 ug/mL; format: functional, organism-based; in short: as §2
Enterococcus faecium [10] = assay: Antibacterial activity against vancomycin-resistant Enterococcus faecium USF-1449 at 35 ug/mL; format: functional, organism-based; in short: as §1
Acinetobacter baumannii [11] = assay: Antibacterial activity against Acinetobacter baumannii USF-1403 at 35 ug/mL; format: functional, organism-based; in short: as §2
Acinetobacter baumannii [12] = assay: Antibacterial activity against Acinetobacter baumannii USF-1403 at 25 ug/mL; format: functional, organism-based; in short: as §2
Staphylococcus aureus [13] = assay: Ratio of MIC for methicillin-resistant Staphylococcus aureus CBD-635 after 8 serial passages to MIC for methicillin-resistant Staphylococcus aureus CBD-635 after 1st serial passage; format: functional
In short: (§3)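 Serial passage: exponential-phase cultures in MHB at about 10^6 CFU/mL final, started at ½ MIC of agent, incubated overnight at 37°C. An aliquot was moved each step to a 2-fold higher concentration, for 8 passages. MIC was determined at each step by broth microdilution. Vancomycin and ciprofloxacin were comparators. Three independent experiments.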

Pseudomonas aeruginosa [14] = assay: Ratio of MIC for Pseudomonas aeruginosa USF-1423 after 8 serial passages to MIC for Pseudomonas aeruginosa USF-1423 after 1st serial passage; format: functional; in short: as §3
Staphylococcus aureus [15] = assay: Antibacterial activity against methicillin-resistant Staphylococcus aureus CBD-635 at 25 ug/mL; format: functional, organism-based; in short: as §1
Staphylococcus aureus [16] = assay: Antibacterial activity against methicillin-resistant Staphylococcus aureus CBD-635 at 10 ug/mL; format: functional, organism-based; in short: as §1
Staphylococcus aureus [17] = assay: Antibacterial activity against methicillin-resistant Staphylococcus aureus CBD-635 at 5 ug/mL; format: functional, organism-based; in short: as §1
Enterococcus faecium [18] = assay: Antibacterial activity against vancomycin-resistant Enterococcus faecium USF-1449 at 25 ug/mL; format: functional, organism-based; in short: as §1
Staphylococcus aureus [19] = assay: Antibacterial activity against methicillin-resistant Staphylococcus aureus SAP0017 clinical isolate assessed as inhibition of biofilm formation at 4.8 uM after 3 days by Styo-9/propidium iodide staining based confocal laser scanning microscopy; format: functional, organism-based
Pseudomonas aeruginosa [20] = assay: Antibacterial activity against Pseudomonas aeruginosa PA14 assessed as inhibition of biofilm formation at 4.8 uM after 3 days by Styo-9/propidium iodide staining based confocal laser scanning microscopy; format: functional, organism-based
Staphylococcus aureus [21] = assay: Antibacterial activity against methicillin-resistant Staphylococcus aureus SAP0017 clinical isolate assessed as eradication of mature biofilm formation at 4.8 uM after 24 hrs by Styo-9/propidium iodide staining based confocal laser scanning microscopy; format: functional, organism-based
Pseudomonas aeruginosa [22] = assay: Antibacterial activity against Pseudomonas aeruginosa PA14 assessed as eradication of mature biofilm formation at 4.8 uM after 24 hrs by Styo-9/propidium iodide staining based confocal laser scanning microscopy; format: functional, organism-based
[23] = Hemolytic activity in human erythrocytes at 155 uM after 1 hr; format: ADME, cell-based; conditions: erythrocyte
BJ = assay: Cytotoxicity against human BJ cells assessed as reduction in cell viability at 150 uM after 48 to 72 hrs by Cell Titer-Glo Luminescent assay; format: cell-based
In short: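 BJ fibroblasts were seeded at 10,000 per well in EMEM with 10% FBS and incubated overnight at 37 °C, 5% CO2. Medium was then replaced with 2% FBS medium containing peptide (0.5–500 μM, final 1% DMSO). After 48 and 72 h, viability was read by CellTiter-Glo luminescence. Controls were 10 μM doxorubicin and 20% DMSO.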

[24] = Hemolytic activity in human erythrocytes at 320 uM after 1 hr; format: ADME, cell-based; conditions: erythrocyte
Pseudomonas aeruginosa [25] = assay: Antibacterial activity against Pseudomonas aeruginosa USF-1423 at 100 ug/mL; format: functional, organism-based; in short: as §2
Enterobacter cloacae [26] = assay: Antibacterial activity against carbapenem-resistant Enterobacter cloacae USF-1454 at 100 ug/mL; format: functional, organism-based; in short: as §1
Pseudomonas aeruginosa [27] = assay: Antibacterial activity against Pseudomonas aeruginosa USF-1423 at 50 ug/mL; format: functional, organism-based; in short: as §2
Enterobacter cloacae [28] = assay: Antibacterial activity against carbapenem-resistant Enterobacter cloacae USF-1454 at 50 ug/mL; format: functional, organism-based; in short: as §1
Pseudomonas aeruginosa [29] = assay: Antibacterial activity against Pseudomonas aeruginosa USF-1423 at 25 ug/mL; format: functional, organism-based; in short: as §2
Enterobacter cloacae [30] = assay: Antibacterial activity against carbapenem-resistant Enterobacter cloacae USF-1454 at 25 ug/mL; format: functional, organism-based; in short: as §1
Enterococcus faecium [31] = assay: Antibacterial activity against vancomycin-resistant Enterococcus faecium USF-1449 at 10 ug/mL; format: functional, organism-based; in short: as §1
Acinetobacter baumannii [32] = assay: Antibacterial activity against Acinetobacter baumannii USF-1403 at 10 ug/mL; format: functional, organism-based; in short: as §2
Pseudomonas aeruginosa [33] = assay: Antibacterial activity against Pseudomonas aeruginosa USF-1423 at 10 ug/mL; format: functional, organism-based; in short: as §2
Acinetobacter baumannii [34] = assay: Antibacterial activity against Acinetobacter baumannii USF-1403 at 5 ug/mL; format: functional, organism-based; in short: as §2
Pseudomonas aeruginosa [35] = assay: Antibacterial activity against Pseudomonas aeruginosa USF-1423 at 5 ug/mL; format: functional, organism-based; in short: as §2

Row | Compound | Activity (Staphylococcus aureus [1]) | Activity (Staphylococcus aureus [2]) | Activity (Staphylococcus aureus [3]) | Activity (Enterococcus faecium [4]) | Activity (Acinetobacter baumannii [6]) | Activity (Enterococcus faecium [7]) | Activity (Staphylococcus aureus [15]) | other results
1 | C[C@@H](O)[C@H]1NC(=O)[C@@H](CC(N)=O)NC(=O)[C@@H](CCCNC(=N)N)NC(=O)[C@H](Cc2c[nH]c3ccccc23)NC(=O)[C@@H](Cc2c[nH]c3ccccc23)NC(=O)C(NC(=O)CCCCCCCCCCCNC(=N)N)CNC1=O (stereo partly drawn) | Active | Active | Active | – | – | – | – | –
2 | CC(C)C[C@@H]1NC(=O)[C@@H](CC(C)C)NC(=O)C(NC(=O)CCCCCCCCCCCNC(=N)N)CNC(=O)[C@@H](CCCNC(=N)N)NC(=O)[C@@H](CC(N)=O)NC(=O)[C@@H](CCCCN)NC1=O (stereo partly drawn) | Active | Active | Active | Active | Active | Active | – | Activity (Klebsiella pneumoniae [5]): Active; Activity (Klebsiella pneumoniae [8]): Active; Activity (Acinetobacter baumannii [9]): Active; Activity (Enterococcus faecium [10]): Active; Activity (Acinetobacter baumannii [11]): Active; Activity (Acinetobacter baumannii [12]): Active
3 | O=C(O)c1cn(C2CC2)c2cc(N3CCNCC3)c(F)cc2c1=O [CIPROFLOXACIN] | – | – | – | – | – | – | – | Ratio (Staphylococcus aureus [13]): 64; Ratio (Pseudomonas aeruginosa [14]): 64
4 | CC(C)C[C@@H]1NC(=O)[C@@H](CC(C)C)NC(=O)C(NC(=O)CCCCCCCCCCCNC(=N)N)CNC(=O)[C@@H](CCCCN)NC(=O)[C@@H](CC(N)=O)NC(=O)[C@@H](Cc2ccccc2)NC1=O (stereo partly drawn) | Active | Active | Active | – | – | – | – | –
5 | CC[C@@H](C)[C@H]1NC(=O)[C@H](CC(C)C)NC(=O)[C@@H](CCCCN)NC(=O)C(NC(=O)CCCCCCCCCCCNC(=N)N)CNC(=O)[C@@H](CCCCN)NC(=O)[C@@H](CC(N)=O)NC1=O (stereo partly drawn) | – | – | – | Active | Active | Active | – | Activity (Acinetobacter baumannii [9]): Active; Activity (Acinetobacter baumannii [11]): Active; Activity (Acinetobacter baumannii [12]): Active
6 | CN[C@@H](CC(C)C)C(=O)N[C@H]1C(=O)N[C@@H](CC(N)=O)C(=O)N[C@H]2C(=O)N[C@H]3C(=O)N[C@H](C(=O)N[C@@H](C(=O)O)c4cc(O)cc(O)c4-c4cc3ccc4O)[C@H](O)c3ccc(c(Cl)c3)Oc3cc2cc(c3O[C@H]2O[C@@H](CO)[C@H](O)[C@@H](O)[C@@H]2O[C@@H]2C[C@@](C)(N)[C@@H](O)[C@@H](C)O2)Oc2ccc(cc2Cl)[C@H]1O | Active | Active | – | – | Active | – | Active | Activity (Staphylococcus aureus [16]): Active; Activity (Staphylococcus aureus [17]): Active; Ratio (Staphylococcus aureus [13]): 64; Ratio (Pseudomonas aeruginosa [14]): 64
7 | CC(C)[C@@H]1NC(=O)[C@@H](C(C)C)NC(=O)[C@@H](NC(=O)CCCCCCCCCCCNC(=N)N)[C@@H](C)OC(=O)[C@@H](C)NC(=O)[C@@H](CC(N)=O)NC(=O)[C@@H]([C@@H](C)O)NC1=O ({Dodecanoyl(12-guanidino)}-T[dV]V[d(aThr)][dN][dA]; ester 1-C) | Active | Active | – | – | Active | Active | Active | Activity (Enterococcus faecium [18]): Active; Activity (Staphylococcus aureus [16]): Active; inhibition (Staphylococcus aureus [19]): Active; inhibition (Pseudomonas aeruginosa [20]): Active; Activity (Staphylococcus aureus [21]): Active; Activity (Pseudomonas aeruginosa [22]): Active; Activity [23]: Toxic; Activity (BJ): Toxic
8 | CC(C)C[C@@H]1NC(=O)[C@@H](Cc2c[nH]c3ccccc23)NC(=O)C(NC(=O)CCCCCCCCCCCNC(=N)N)CNC(=O)[C@@H](CCCNC(=N)N)NC(=O)[C@@H](CC(N)=O)NC(=O)[C@@H](Cc2c[nH]c3ccccc23)NC1=O (stereo partly drawn) | Active | Active | Active | – | – | – | Active | –
9 | CC(C)C[C@@H]1NC(=O)[C@@H](CC(C)C)NC(=O)C(NC(=O)CCCCCCCCCCCNC(=N)N)CNC(=O)[C@@H](CCCNC(=N)N)NC(=O)[C@@H](CC(N)=O)NC(=O)[C@@H](Cc2ccccc2)NC1=O (stereo partly drawn) | Active | Active | – | – | – | – | – | –
10 | CC[C@@H](C)[C@H]1NC(=O)[C@H](Cc2ccccc2)NC(=O)[C@@H](CC(C)C)NC(=O)C(NC(=O)CCCCCCCCCCCNC(=N)N)CNC(=O)[C@@H](CCCCN)NC(=O)[C@@H](CC(N)=O)NC1=O (stereo partly drawn) | Active | Active | Active | – | – | – | – | –
11 | CC[C@@H](C)[C@H]1NC(=O)[C@H](Cc2ccccc2)NC(=O)[C@@H](CC(C)C)NC(=O)C(NC(=O)CCCCCCCCCCCNC(=N)N)CNC(=O)[C@@H](CCCNC(=N)N)NC(=O)[C@@H](CC(N)=O)NC1=O (stereo partly drawn) | Active | Active | Active | – | – | – | – | –
12 | CC(C)[C@@H]1NC(=O)[C@@H](C(C)C)NC(=O)C(NC(=O)CCCCCCCCCCCNC(=N)N)CNC(=O)[C@@H](C)NC(=O)[C@@H](CC(N)=O)NC(=O)[C@@H]([C@@H](C)O)NC1=O (stereo partly drawn) | Active | – | – | Active | Active | Active | Active | inhibition (Staphylococcus aureus [19]): Active; inhibition (Pseudomonas aeruginosa [20]): Active; inhibition (Staphylococcus aureus [21]): inactive; inhibition (Pseudomonas aeruginosa [22]): inactive; Activity [24]: Non-toxic
13 | COLISTIN | Active | – | – | Active | Active | Active | – | Activity (Klebsiella pneumoniae [5]): Active; Activity (Pseudomonas aeruginosa [25]): Active; Activity (Enterobacter cloacae [26]): Active; Activity (Acinetobacter baumannii [9]): Active; Activity (Pseudomonas aeruginosa [27]): Active; Activity (Enterobacter cloacae [28]): Active; Activity (Enterococcus faecium [18]): Active; Activity (Acinetobacter baumannii [12]): Active; Activity (Pseudomonas aeruginosa [29]): Active; Activity (Enterobacter cloacae [30]): Active; Activity (Enterococcus faecium [31]): Active; Activity (Acinetobacter baumannii [32]): Active; Activity (Pseudomonas aeruginosa [33]): Active; Activity (Acinetobacter baumannii [34]): Active; Activity (Pseudomonas aeruginosa [35]): Active
